An excerpt weighted towards active compounds, which were near 2.3% of everything screened.
TRPC4 inh = blocks the mouse TRPC4 cation channel | Q9QUQ5 | HEK293 TRPC4beta/mu-opioid, DAMGO-evoked Fluo4 calcium flux; stronger effect = lower value | B-score at 10 µM | hit rate 0.39% among 300,000 | AID 2247;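 active = B-score over 3 SD under the library average, no early fluorescence shift, positive overall ratio signal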
Target sequence (Q9QUQ5 whole entry, looked up): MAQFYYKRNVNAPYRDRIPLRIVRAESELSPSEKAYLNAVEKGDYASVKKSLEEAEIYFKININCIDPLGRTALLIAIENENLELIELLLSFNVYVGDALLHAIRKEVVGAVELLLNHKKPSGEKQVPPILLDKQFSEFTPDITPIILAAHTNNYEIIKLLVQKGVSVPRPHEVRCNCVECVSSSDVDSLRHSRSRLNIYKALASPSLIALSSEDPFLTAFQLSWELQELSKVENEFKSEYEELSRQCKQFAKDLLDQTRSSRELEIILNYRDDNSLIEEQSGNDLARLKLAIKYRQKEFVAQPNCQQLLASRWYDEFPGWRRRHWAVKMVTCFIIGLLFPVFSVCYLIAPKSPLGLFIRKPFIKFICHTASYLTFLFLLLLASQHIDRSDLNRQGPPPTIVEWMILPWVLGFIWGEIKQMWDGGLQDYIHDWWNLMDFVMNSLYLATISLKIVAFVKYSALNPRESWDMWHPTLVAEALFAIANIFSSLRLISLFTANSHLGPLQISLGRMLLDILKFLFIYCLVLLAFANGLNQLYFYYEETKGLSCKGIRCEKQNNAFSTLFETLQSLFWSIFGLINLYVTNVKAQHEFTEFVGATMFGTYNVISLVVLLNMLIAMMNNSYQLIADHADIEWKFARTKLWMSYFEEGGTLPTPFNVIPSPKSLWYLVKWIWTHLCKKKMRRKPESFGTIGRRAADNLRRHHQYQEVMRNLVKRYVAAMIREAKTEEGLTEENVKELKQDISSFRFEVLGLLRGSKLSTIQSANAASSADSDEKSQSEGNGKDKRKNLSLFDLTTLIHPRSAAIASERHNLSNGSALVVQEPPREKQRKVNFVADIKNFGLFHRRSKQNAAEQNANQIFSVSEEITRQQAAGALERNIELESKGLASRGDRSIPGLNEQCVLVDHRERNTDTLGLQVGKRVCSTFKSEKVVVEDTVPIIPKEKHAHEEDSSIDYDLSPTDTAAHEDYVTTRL
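Assay system: Stable TRPC4beta/mu-opioid receptor HEK293 cells | Reagent: DAMGO in two steps, submaximal then maximal | Compound dosing: Single concentration per test compound | Signal: Fluo4 Ca2+ flux fluorescence | Evaluation: Per-well B score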
TRPC6 activator = mouse TRPC6 channel activation; Q61143; B-score at 10 µM; HEK293-TRPC6 membrane potential dye fluorescence; stronger effect = higher value; hit rate 0.13% among 310,000;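 active = B-score of the integrated fluorescence ratio above library mean plus 3 SD, and starting fluorescence ratio within library mean plus 5 SD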;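 also: higher score means more depolarization so channel activation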
TRPC4 potent = TRPC4 (mouse) allosteric potentiation. Q9QUQ5. HEK293 TRPC4beta/mu-opioid, DAMGO EC20, Fluo-4 Ca2+ flux; stronger effect = higher value. B-score at 10 µM. hit rate 0.42% among 310,000;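 active = B-score of calcium response area above 5 SD of library B-scores, with initial fluorescence ratio within 5 SD of library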
TRPC6 inh = mouse TRPC6 channel inhibition. Q61143. HEK293-TRPC6, membrane potential dye, ACh-evoked depolarization; stronger effect = lower value. B-score at 10 µM. hit rate 1.1% among 310,000. AID 2553;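 active = B-score under library mean minus 3 SD, initial fluorescence not abnormally high, positive integrated signal ratio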;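 also: B-score derived from integrated fluorescence ratio over the kinetic read; more negative B-score means stronger inhibition of depolarization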
TRPC4 agonist = opens the mouse TRPC4 cation channel | HEK293 TRPC4beta/mu-opioid, Fluo4 calcium fluorescence; stronger effect = higher value | hit rate 0.49% among 310,000 | AID 2237 | Q9QUQ5 | B-score at 10 µM;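 active = B-score above 5 SD of library B-scores, and initial fluorescence ratio not above library mean plus 5 SD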;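 also: positive B-score marks a calcium rise read as TRPC4 activation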
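Incubation: 45 min room-temperature Fluo4 loading, 110 s read / System: HEK293 cells stably co-expressing mouse TRPC4beta and mu-opioid receptor / Signal: Fluo4 fluorescence, kinetic / Control set: buffer (low) and maximal DAMGO (high) / Measure: integrated baseline-normalised fluorescence ratio, converted to per-well B score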
TRPC4 sel inh 2 = second selectivity test of TRPC6 inhibitors: effect on mouse TRPC4; shares compounds with TRPC6 inh; HEK293 TRPC4/MOR, membrane potential dye fluorescence; channel activated by saturating DAMGO dose; inhibition, % at 10 µM; hit rate 42% among 920; AID 2776;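 active = compounds whose fluorescence signal differed from control wells by over 3 SD, either direction, in both duplicate plates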
TRPC4 spec = mouse TRPC4 off-target activity of TRPC6 inhibitors; shares compounds with TRPC6 inh; HEK293 TRPC4/mu-opioid, membrane potential fluorescence; activity change, negative = inhibition, % at 10 µM; hit rate 61% among 920;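 active = rise or fall in signal beyond 3 SD of buffer-only wells in both replicate plates, either sign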;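 also: integrated kinetic ratio of fluorescence range over baseline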
HEK293 MPD ctr 2-1 = second check of TRPC6 inhibitor effects in parental HEK293 cells | parental HEK293 membrane potential dye fluorescence; maximal acetylcholine challenge after compound addition | hit rate 31% among 920 | shares compounds with TRPC6 inh | signal change vs control, % at 10 µM | AID 2779;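 active = membrane potential signal moving either way by over 3 SD of the maximum-effect control, in both duplicate plates, meaning non-specific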
HEK293 MPD ctr-1 = counter-screen for TRPC6 inhibitors: effect in parental HEK293 cells | shares compounds with TRPC6 inh | parental HEK293 membrane potential dye fluorescence | membrane potential signal change, % at 10 µM | hit rate 60% among 920 | AID 2780;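 active = membrane potential signal shifting up or down by more than 3 SD of buffer-only wells, on both duplicate plates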
HEK293 MPD ctr-2 = counter-screen for TRPC6 modulators: effect in parental HEK293 cells | AID 488924 | membrane potential signal change, % at 10 µM | membrane potential dye fluorescence | hit rate 51% among 2,400 | shares compounds with TRPC6 inh;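 active = membrane potential signal moves up or down beyond 5 SD from buffer-only wells, on both duplicate plates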
HEK293 MPD ctr 2-2 = second counter-screen for TRPC6 modulators: effect in parental HEK293 cells | shares compounds with TRPC6 inh | membrane potential dye fluorescence; after compound, maximal acetylcholine stimulation | inhibition, % at 10 µM | hit rate 14% among 2,400;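 active = membrane potential signal drops by more than 5 SD from the mean control signal, in both duplicate plates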
TRPC4/MOR mod = tests whether TRPC6 modulators also affect mouse TRPC4. HEK293 TRPC4/mu-opioid, membrane potential fluorescence. shares compounds with TRPC6 inh. AID 488927. percent change from control (negative = decrease, positive = increase), % at 10 µM. hit rate 69% among 2,400;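 active = membrane potential signal moved up or down beyond 5 SD of buffer control wells, in both duplicate plates, actives on both sides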
TRPC4 ctr inh 2 = second check of whether TRPC6 modulators also affect mouse TRPC4; shares compounds with TRPC6 inh; HEK293 TRPC4/mu-opioid, membrane potential dye fluorescence; stimulated with maximal-effect DAMGO; inhibition, % at 10 µM; hit rate 55% among 2,400; AID 488928;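 active = drop in membrane potential signal beyond 5 SD of the control wells in both duplicate plates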;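 also: TRPC4 counter screen for TRPC6 hits run under conditions tuned for TRPC6 not TRPC4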
TRPC6 block conf = mouse TRPC6 inhibitor confirmation | shares compounds with TRPC6 inh | HEK293-TRPC6, membrane potential dye, ACh-evoked depolarization | inhibition, % at 10 µM | hit rate 43% among 3,300 | AID 488960;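 active = fluorescence ratio falls more than 5 SD below the full-stimulation control mean, in both duplicate runs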;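 also: integrated fluorescence ratio of peak minus minimum over baseline after agonist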
TRPC6 act confirm = mouse TRPC6 activator confirmation | shares compounds with TRPC6 inh | HEK293-TRPC6 membrane potential dye fluorescence, FDSS | activation, % at 10 µM | hit rate 11% among 2,800 | AID 488961;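 active = ratio signal rise beyond 5 SD above unstimulated control wells' mean, seen in both duplicate runs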
Hits are given with their value; - = inactive; . = no result given.

SMILES | TRPC4 inh | TRPC6 activator | TRPC4 potent | TRPC6 inh | TRPC4 agonist | HEK293 MPD ctr-2 | HEK293 MPD ctr 2-2 | TRPC4/MOR mod | TRPC4 ctr inh 2 | TRPC6 block conf | TRPC6 act confirm | others
COc1ccccc1CNCc1ccc(OC)c2ccccc12 | -7 | - | - | -6.2 | - | 265% | - | 64% | 70% | 52% | .
Cn1cc(C(=O)N2CCN(c3ccccc3)CC2)c(=O)c2cc(S(=O)(=O)N3CCCC3)ccc21 | - | - | - | - | - | . | . | . | . | . | .
O=C(c1cccc(-n2cccc2)c1)N1CCN(S(=O)(=O)c2ccccc2)CC1 | - | - | - | -7.03 | - | . | . | . | . | 66.1% | - | TRPC4 sel inh 2=-;TRPC4 spec=-;HEK293 MPD ctr 2-1=-;HEK293 MPD ctr-1=-
CCN(CC)CCCNc1nc(-c2ccccc2)nc2ccccc12 | - | - | - | -8.82 | - | . | . | . | . | 76.4% | - | TRPC4 sel inh 2=40.0%;TRPC4 spec=-27.2%;HEK293 MPD ctr 2-1=35.0%;HEK293 MPD ctr-1=-355.0%
CN(C)c1ccc(C(CNS(=O)(=O)c2ccc([N+](=O)[O-])cc2)N2CCCC2)cc1 (stereo unspecified) | - | - | - | - | - | . | . | . | . | . | .
CCOc1cc(/C=C/c2cc(C(F)(F)F)[nH]c(=O)n2)ccc1O | - | - | - | - | - | . | . | . | . | . | .
CCC(C(=O)NC1CCCCC1)n1c(SCc2ccccc2F)nc2ccncc21 (stereo unspecified) | - | - | - | -5.23 | - | - | - | - | - | - | -
COC(=O)c1c(-c2ccccc2)nn(-c2ccccc2)c1C(=O)OC | - | - | - | - | - | . | . | . | . | . | .
CCN(CC)c1ccc(C=C2C(=O)OC3(CCCCC3)OC2=O)cc1 | - | 59 | - | - | - | 724% | - | 162% | - | - | 188%
CN(CCO)c1c2c(nc3cc(-c4cccc(F)c4)nn13)CCCC2 | - | - | - | - | - | . | . | . | . | . | .
COc1cccc(-c2nc(C(=O)NCCCN3CCOCC3)cc3c2[nH]c2ccccc23)c1 | - | - | - | -7.3 | - | . | . | . | . | - | - | TRPC4 sel inh 2=-;TRPC4 spec=-10%;HEK293 MPD ctr 2-1=-;HEK293 MPD ctr-1=-158%
CC(C)(C)c1nnc(NC(=O)Cc2ccccc2[N+](=O)[O-])s1 | - | - | - | -6.36 | - | - | - | - | - | - | -
Fc1cccc(Cc2noc(CN3CCCN(C4Cc5ccccc5C4)CC3)n2)c1 | - | - | - | -5.1 | - | 202% | - | 28% | 70% | 46% | .
C=CCN1C2CCCC1CC(NC(=O)Nc1cccc(C(C)=O)c1)C2 (stereo unspecified) | - | - | - | -5.37 | - | - | - | - | - | 85.0% | .
Cc1ccc(S(=O)(=O)N2CCC(C(=O)NC3CC(C)(C)NC(C)(C)C3)CC2)cc1C | - | - | - | - | - | . | . | . | . | . | .
CCCC(=O)Nc1cccc2c1CCCC2 | - | - | - | - | - | . | . | . | . | . | .
COc1cc([N+](=O)[O-])ccc1NC(=O)Nc1cnccn1 | - | - | - | -5.5 | - | - | - | 76% | 90% | 58% | .
COc1ccccc1OCc1ccc(C(=O)N2CCOCC2)o1 | - | - | - | - | - | . | . | . | . | . | .
O=C(CS(=O)(=O)c1ccccc1)Nc1nnc(-c2cccs2)o1 | - | - | - | - | - | . | . | . | . | . | .
Cc1c(Cc2ccccc2)sc(NC(=O)C(C)(C)C)c1C(N)=O | - | - | - | - | - | . | . | . | . | . | .
CCc1cc(=O)oc2cc(C)cc(OCC(=O)NC3CCN(Cc4ccccc4)CC3)c12 | - | - | - | -5.51 | - | -100.5% | - | -26.0% | 68.0% | 40.0% | -
COc1cccc(-c2c(C(=O)N/N=C/c3ccoc3)nnn2-c2nonc2N)c1 | - | - | - | - | - | . | . | . | . | . | .
Cc1cccc(OCC(=O)Nc2ccc3c(c2)nc(CCN2CCN(c4ccccn4)CC2)n3C)c1 | - | - | - | - | - | . | . | . | . | . | .
COC(=O)[C@@H](NC(=O)N1CCN(c2cccc(C(F)(F)F)c2)CC1)C(C)C | - | - | - | -6.4 | - | - | - | - | - | - | -
Cc1ccc(C(=O)N2CCN(S(=O)(=O)c3ccc(C(C)C)cc3)CC2)s1 | - | 14.7 | - | -12.5 | - | - | - | - | - | - | -
SMILES | TRPC4 inh | TRPC6 activator | TRPC4 potent | TRPC6 inh | TRPC4 agonist | HEK293 MPD ctr-2 | HEK293 MPD ctr 2-2 | TRPC4/MOR mod | TRPC4 ctr inh 2 | TRPC6 block conf | TRPC6 act confirm | others
Cc1cc(N2CCOCC2)nc2ccc(NC(=O)CCC(=O)N3CCN(c4ccc(F)cc4)CC3)cc12 | - | - | - | - | - | . | . | . | . | . | .
O=C(Nc1ccccc1Oc1cccnc1)C1CCCN(Cc2ccccc2O)C1 (stereo unspecified) | - | - | - | - | - | . | . | . | . | . | .
Cc1cc(Cl)c(OCCCNCc2ccccc2)c(Br)c1 | - | 12 | - | - | - | 302% | - | 68% | - | - | 139%
Cn1c(/C=N/Nc2nc3ccccc3[nH]2)nc2ccccc21 | - | - | - | -9.65 | - | - | - | -10.5% | - | - | -
O=C(c1cc(COc2ccc(F)cc2Cl)on1)N1CCN(c2cnccn2)CC1 | - | - | - | - | - | . | . | . | . | . | .
O=C(NCC1CCCO1)[C@@H]1CSC2c3ccccc3C(=O)N21 (stereo partly specified) | - | - | - | -5.39 | - | - | - | - | - | - | -
COc1ccc(N2C(=O)C3CCCN3C2c2cc(OC)c(OC)c(OC)c2)cc1 (stereo unspecified) | - | - | - | - | - | . | . | . | . | . | .
Clc1ccc(-c2cc(COc3ccc4ccccc4c3)no2)cc1 | - | - | - | - | - | . | . | . | . | . | .
COc1ccc(Cl)cc1Nc1nc(N)nc(C(F)(F)F)n1 | - | - | - | - | - | . | . | . | . | . | .
